Test results published in ChEMBL document CHEMBL1133728, “Synthesis, structure, and neuroprotective properties of novel imidazolyl nitrones” (J Med Chem, 2000).

What was measured:
Mus musculus [1] = test: In vivo induction of hypothermia in mice following 150 mg/Kg i.p.; type: functional
Mus musculus [2] = test: Inhibition of t-BHP (tert-butyl-hydro-peroxide) induced toxicity in mice following 150 mg/Kg i.p.; type: functional
In short: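 Male NMRI mice (30–35 g) pretreated ip with 150 mg/kg in 0.2 mL saline/Tween, 30 min before icv injection of 70% t-BHP (22 mg/kg/μl). Lethality checked at 1, 2, 5, 24 h; value is percentage survival at 2 h versus t-BHP-only group; n = 10 per group.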

Structure (SMILES) | Hypothermic effect (Mus musculus [1]) | Neuroprotection (Mus musculus [2]) [%]
CC(C)(C)/[N+]([O-])=C/c1c[nH]c(-c2ccccc2)n1 | 0.33 °C | 78
CC(C)(C)/[N+]([O-])=C/c1nc(-c2ccccc2)c[nH]1 | 1.42 degrees C | 0
CC(C)(C)/[N+]([O-])=C/c1c[nH]c(-c2ccccc2Cl)n1 | 1.91 °C | 71
CC(C)(C)/[N+]([O-])=C/c1c[nH]c(-c2ccncc2)n1 | 0.49 °C | 24
CC(C)(C)/[N+]([O-])=C/c1c[nH]c(-c2c[nH]cn2)n1 | 0.13 °C | 0
CC(C)(C)/[N+]([O-])=C/c1c[nH]c(-c2ccc(C(F)(F)F)cc2)n1 | 2.16 °C | 80
CC(C)(C)/[N+]([O-])=C/c1c[nH]c(-c2ccc(F)cc2)n1 | 2.01 °C | 67
CC(C)(C)/[N+]([O-])=C/c1c[nH]c(-c2ccco2)n1 | 0.72 °C | 15
CC(C)(C)/[N+]([O-])=C/c1c[nH]c(-c2cccc(Cl)c2)n1 | 1.66 °C | 89
CC(C)(C)/[N+]([O-])=C/c1c[nH]c(-c2ccc3ccccc3c2)n1 | 1.62 °C | 94
CC(C)(C)/[N+]([O-])=C/c1ccccc1 | 0.9 °C | 57
CC(C)(C)/[N+]([O-])=C/c1c[nH]c(-c2cccc3ccccc23)n1 | 0.52 °C | 75
CC(C)(C)/[N+]([O-])=C/c1c[nH]c(-c2cccnc2)n1 | 0.75 °C | 0
CC(C)(C)/[N+]([O-])=C/c1c[nH]c(-c2ccc(Cl)cc2)n1 | 1.32 °C | 89
Cc1ccc(-c2nc(/C=[N+](\[O-])C(C)(C)C)c[nH]2)cc1 | 1.24 °C | 66
CC(C)(C)/[N+]([O-])=C/c1c[nH]c(-c2ccccn2)n1 | 0.36 °C | 0
CC(C)(C)/[N+]([O-])=C/c1c[nH]c(-c2ccc([N+](=O)[O-])cc2)n1 | 1.89 °C | 93
Cn1c(/C=[N+](\[O-])C(C)(C)C)cnc1-c1ccccc1 | 0.69 °C | 0
CC(C)(C)/[N+]([O-])=C/c1c[nH]c(-c2ccsc2)n1 | 0.48 °C | 40
CC(C)(C)/[N+]([O-])=C/c1c[nH]c(-c2nccs2)n1 | 0.38 °C | 0
Cn1cc(/C=[N+](\[O-])C(C)(C)C)nc1-c1ccccc1 | 0.3 °C | 50
CC(C)(C)/[N+]([O-])=C/c1c[nH]c(-c2ccoc2)n1 | 0.78 °C | 30
COc1ccc(-c2nc(/C=[N+](\[O-])C(C)(C)C)c[nH]2)cc1 | 0.53 degrees C | 53
